A selection: hits, their analogues and other compounds. The true share with any hit is near 2%.
FID counter: fluorescent intercalator displacement, NS3 helicase counter-screen. DNA fluorescent intercalator displacement, fluorescence. inhibition, % at 7.9 µM. 290,000 compounds, 0.17% hits; in the data active = inhibition above about 37%;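 note: 0% = vehicle and 100% = reference compound; higher means more ethidium bromide displaced from hairpin DNA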
eIF4H inh: inhibitors of RNA binding by human eIF4H. Q15056. eIF4H fluorescence polarization binding assay. inhibition, % at 35 µM. 290,000 compounds, 0.94% hits. AID 2012;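 note: calls also rest on retests at 20 µM and on dose response follow-up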
PABP1 MLLE inh: inhibitors of microRNA-mediated deadenylation, human PABP1 MLLE binding; GST-MLLE / FITC-PAM2 fluorescence polarization; inhibition, % at 20 µM; 360,000 compounds, 0.36% hits; in the data active = inhibition above about 35%, passing the limit was not always enough;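 note: plate controls were DMSO wells with GST-MLLE for no effect and wells lacking GST-MLLE protein for full effect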
core dimer inh: blocks dimerization of HCV core protein; TR-FRET GST/Flag-core106 dimerization, 1536-well; inhibition, % at 5 µM; 300,000 compounds, 0.33% hits;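 active = inhibition above the mean of all tested compounds plus 3 SD, set per screening campaign, cut at about 45% in these data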
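test system = GST/Flag-tagged HCV core106 proteins | probe or stimulus = Eu donor and XL665 acceptor anti-tag antibodies | times = compound-protein-antibody incubation 4 h at 22.5 °C | signal = TR-FRET, excitation 340 nm, emission 617 and 671 nm | measure = percent inhibition of core106 dimerization signal | controls = wells lacking GST-core106 and wells with excess unlabelled core106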
PABP polyA inh: PABP-poly(A) binding inhibition. P11940. PABP-poly(A) RNA binding, fluorescence polarization. 290,000 compounds, 1% hits. inhibition, % at 35 µM. AID 2014;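 note: calls also rest on retests at 20 µM and on dose response follow-up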
NS3 helicase inh: HCV NS3 helicase inhibition. AID 1800. 290,000 compounds, 0.56% hits. inhibition, % at 10.9 µM. NS3 helicase DNA unwinding, Cy5 molecular beacon fluorescence;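 active = inhibition above the mean of all tested compounds plus 3 SD, set per campaign, cut at about 35% in these data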;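 note: 0% = DMSO wells and 100% = thioflavine S control wells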
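Assay system – hepatitis C virus NS3 helicase domain fragment enzyme · Buffer or medium – MOPS pH 6.5, MgCl2, DTT, Tween20, BSA · Reagent – Cy5/quencher beacon DNA duplex and ATP to start · Compound – single 10.9 µM dose · Timing – 1 h at 25 °C · Technique – Cy5 beacon fluorescence read at start and 1 h · Measure – % inhibition of unwinding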
Active calls of the source: *; ? = inconclusive; · = not tested or not shown; + = active, no number. Unless noted, the rule behind the calls is not given here.

SMILES	FID counter	eIF4H inh	PABP1 MLLE inh	core dimer inh	PABP polyA inh	NS3 helicase inh
O=Cc1c(Cl)nc2ccccn12	1.4	-0.1	9.0	-0.8	4.1	-5.8
COc1ccc(NC(=O)C2CCCNC2=O)cc1 (stereo unspecified)	1.2	-11.0	5.6	·	-5.1	2.1
O=S1(=O)CC(N2CCN(CCO)CC2)CN1C1CCCCC1 (stereo unspecified)	·	·	2.1	·	·	·
CS(=O)(=O)N(CC(=O)NC1CC1)C1CCCCC1	0.2	+	5.9	-3.9	74.9	-2.0
Cc1ccc(CSCC(=O)Nc2cc(S(=O)(=O)N3CCOCC3)ccc2OCC(F)(F)F)cc1	·	·	-0.6	·	·	·
COC/C=C/C1=CC2=CC(=O)C(C)(OC(=O)c3cnc4ccccc4n3)C(=O)C2=CN1Cc1ccccc1 (stereo unspecified)	·	59.0*	0.9	27.9	38.8	·
Clc1ccc(/C=N/N2CCN(Cc3ccccc3)CC2)cc1	-6.7	-0.4	8.9	2.6	-12.5	-15.6
Cc1ccc(CN2CCC[C@]3(N[C@H](c4ccc(C(F)(F)F)cc4)[C@@H]4C(=O)N(Cc5ccccc5)C(=O)[C@@H]43)C2=O)cc1	·	·	7.4	·	·	·
Cc1nnc2ccc(-c3ccc(NC(=O)c4ccco4)cc3)nn12	-7.0	74.1*	-10.9	25.6	-13.1	1.1
CC12CC3CC(C)(C1)CC(C(=O)NCc1cccnc1)(C3)C2	-19.8	-4.0	10.5	6.5	0.4	-0.7
CCOc1ccccc1-n1c(=S)sc2c(=O)n(-c3ccc(C)cc3)c(=S)[nH]c21	-34.4	+	21.0	4.5	57.6*	9.9
Cc1cc(C)c2c(N)c(S(=O)(=O)Cc3ccccc3)sc2n1	-7.8	7.6	-0.8	5.8	-12.3	3.4
O=C(N/N=C/c1ccco1)c1cc(-c2cccs2)[nH]n1	-0.5	59.8*	-3.0	-0.3	+	15.1
O=C(O)CCCCCN1C(=O)C(O)=C(C(=O)/C=C/c2ccccc2)C1c1ccccc1[N+](=O)[O-] (stereo unspecified)	1.3	3.9	47.1*	2.8	-3.9	4.5
COc1ccc(-n2c(SCC(=O)NCC3CCCO3)nc3ccccc3c2=O)cc1Cl (stereo unspecified)	·	·	-96.4	·	·	·
Cc1ccc(S(=O)(=O)Cc2cc(F)c([N+](=O)[O-])cc2[N+](=O)[O-])cc1	-3.0	-2.8	-9.8	-1.5	2.0	19.0
COC(=O)C(Cc1ccccc1)NC(=S)NC(=O)c1ccccc1 (stereo unspecified)	-18.1	-5.7	11.0	2.8	1.2	5.0
O=C(Nc1nc(=O)c2ccccc2s1)c1ccc(F)cc1	-2.8	-2.7	38.2*	-3.5	-7.4	3.0
CCc1ccc(OCC(=O)Nc2cccc3c2CCCC3)cc1	-23.6	?	4.4	4.2	51.0*	3.6
O=[N+]([O-])c1c(Nc2ccc(O)cc2)cc(Cl)c2nonc12	4.0	9.4	39.2*	18.9	4.1	-29.5
Cn1c(N)c(C(=O)COC(=O)c2cc(C(F)(F)F)nc3ccccc23)c(=O)n(Cc2ccccc2)c1=O	-1.0	-0.4	·	-14.4	-5.3	2.5
COc1ccc(C(=O)C[n+]2ccc3ccccc3c2C)cc1	1.9	90.6*	5.5	-0.5	51.3*	-13.5
COc1ccc(NC(=O)/C(=C\c2ccco2)NC(=O)c2ccco2)cc1	0.8	9.0	-9.5	10.3	4.8	3.5
O=S1(=O)N(Cc2ccccc2F)CCCN1Cc1c(F)cccc1Cl	-20.0	-1.7	-3.2	-8.4	-10.3	2.2
COC(=O)c1ccc(NC(c2ccc(Cl)cc2)P(=O)(OC)OC)cc1 (stereo unspecified)	-15.3	79.8*	-3.0	0.8	1.6*	-7.7
SMILES	FID counter	eIF4H inh	PABP1 MLLE inh	core dimer inh	PABP polyA inh	NS3 helicase inh
CC(=O)Nc1ccc(N=Cc2c(O)c3ccccc3oc2=O)cc1	-1.9	-0.8	2.8	·	2.2	-0.9
Cc1ccc(-c2nc(N)s[n+]2-c2ccccc2)cc1	1.9	3.5	40.2*	-3.1	6.9	-1.2
Cc1cc(/C=c2\sc3nc4ccccc4n3c2=O)c(C)n1-c1ccc(C(=O)O)cc1	-30.9	64.2	-43.6	·	0.7*	16.9
O=C(Nc1ccc2c(c1)nc1n2CCSC1)c1ccco1	-0.1	71.8*	12.1	25.4	2.2	-1.3
CSc1ncccc1C(=O)OCC(=O)N(C)Cc1ccc(C)cc1	·	·	-2.5	·	·	·
O=C(O)c1cccc(Cn2c(Cl)c(/C=N/NC(=O)c3ccccc3)sc2=O)c1	-20.0	-5.9	-105.4	-5.2	3.7	2.8

Screening results (PubChem BioAssay)
